Drawing on PubChem BioAssay AID624107 (Broad Institute, 2012), this text covers AC35 and activity change, negative = inhibition for 16 compounds.

Molecules are shown by their SMILES. The source made the active and inactive calls.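 Rule for the calls: active = fitted absorbance curve falls past 35% inhibition at a dose no higher than twice the top tested dose; inconclusive = flat fit at 30 to 70% inhibition, or poor fit; inactive = the rest.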

The test system of experiment [1] is P. aeruginosa PAK + EDDHA, pyoverdine absorbance 405 nm, 28 h. The experiment in a line: pyoverdine output of iron-starved P. aeruginosa PAK, dose response, PAK strain, absorbance 405 nm, dry powder (AID 624107). An outline of the steps:
(§1)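 System: Pseudomonas aeruginosa PAK wild-type strain, whole bacterial cells; buffer or medium: succinate M9, pH 7.0, 2 µM EDDHA; probe or stimulus: EDDHA 2 µM; compound dosing: 100 µM to 15 nM final; times: 28 h, 30 °C, humidified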

Test in experiment [2]: as above
The following applies: P. aeruginosa PAK + EDDHA, pyoverdine absorbance 405 nm, 28 h; at 100 µM (top of the series). An outline of the steps: as §1

As to `N#CC(c1ccc(Cl)cc1)c1ncccc1Cl` (stereo unspecified), the AC35 in experiment [1] was 22 µM. For `CCCCC(C#N)c1ccccn1` (stereo unspecified), in experiment [2], the activity change, negative = inhibition is 3.52% (inactive).

For the compound `CN(C)CCCC(C#N)c1ccc(Cl)cc1` (stereo unspecified), the AC35 in experiment [1] is > 100 µM (inactive). As to `CCCCC(c1ccc(Cl)cc1)c1nn[nH]n1` (stereo unspecified), the activity change, negative = inhibition in experiment [2] was -16.3% (inactive). Same read-out and setting: under `COCCOCCC(C#N)c1ccc(Cl)cc1` (stereo unspecified) stands 6.79% (inactive); under `COCCNC(C#N)c1ccc(Cl)cc1` (stereo unspecified), -17.9% (inactive). Consider `N#CC(c1cccc(Cl)n1)c1ccc(Cl)cc1F` (stereo unspecified), for which the AC35 in experiment [1] is 5.28 µM. Consider `Clc1ccc(C(c2cccc(Cl)n2)c2nn[nH]n2)cc1` (stereo unspecified), for which the activity change, negative = inhibition in experiment [2] is 14.5% (inactive). The same measure, in the same setting: under `CCCCC(C#N)c1ccc(Cl)cc1` (stereo unspecified) stands -14% (inactive); under `N#CC(c1ccc(F)cc1)c1cccc(Cl)n1` (stereo unspecified), -39.4% (inactive). Regarding `N#CC(c1ccc(Cl)cc1)c1cccc(C(F)(F)F)n1` (stereo unspecified), the AC35 in experiment [1] is 3.67 µM. Consider `N#CC(c1cccc(C(F)(F)F)n1)c1ccc(Cl)cc1F` (stereo unspecified), for which the AC35 in experiment [1] was 5.42 µM.

Turning to `N#CC(c1ccc(Cl)cc1)c1cccc(Cl)n1` (stereo unspecified), in experiment [1], the AC35 is 11.8 µM. For the compound `N#CC(c1ccc(C(F)(F)F)c(Cl)n1)c1ccccc1OC(F)(F)F` (stereo unspecified), the activity change, negative = inhibition in experiment [2] is -22.7% (inactive). Still for that read-out and setting: the figure for `COCCC(C#N)c1ccc(Cl)cc1` (stereo unspecified) is -7.69% (inactive). For `N#CC(c1ccc(F)cc1)c1cccc(C(F)(F)F)n1` (stereo unspecified), the AC35 in experiment [1] is 9.8 µM.
